Data on 17 compounds can be found in ChEMBL document CHEMBL2311348, “The extremo-α-carbonic anhydrase (CA) from Sulfurihydrogenibium azorense, the fastest CA known, is highly activated by amino acids and amines” (Bioorg Med Chem Lett, 2013).

Assay [1] has as its system Sulfurihydrogenibium azorense. The experiment in a line: Activation of Sulfurihydrogenibium azorense recombinant alpha carbonic anhydrase by stopped flow CO2 hydrase method. In a few lines:
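Full-length recombinant enzyme in a stopped-flow CO2 hydration assay at 25 °C: 0.2 mM phenol red read at its absorbance maximum, 10 mM Hepes pH 7.5, 0.1 M NaClO4, 10 s traces, CO2 1.7–17 mM. Activators were diluted from 10 mM water stocks down to 0.001 µM and preincubated with enzyme for 15 min at room temperature. Uncatalyzed rates were subtracted. kcat was measured at 10 µM activator. KA came from a steady-state equation, mean of ≥3 determinations.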

The subject of assay [2] is Sulfurihydrogenibium yellowstonense. Briefly: Activation of Sulfurihydrogenibium yellowstonense recombinant CA by stopped flow CO2 hydrase method.

The structures appear in SMILES notation.

Take `N[C@H](Cc1ccc(O)c(O)c1)C(=O)O`: the KA in assay [1] was 0.89 µM; in assay [2], 0.43 µM.

On to `NCCc1ccc(O)c(O)c1`, for which the KA is 0.011 µM in assay [1] and 0.037 µM in assay [2].

As to `NCCN1CCNCC1`, the results for the KA in assay [1] and in assay [2] were 0.076 µM and 0.09 µM, respectively.

For `CNC[C@@H](O)c1ccc(O)c(O)c1`, the KA is 0.074 µM in assay [1] and 0.68 µM in assay [2].

Regarding `N[C@H](Cc1c[nH]cn1)C(=O)O`, the KA in assay [1] is 0.09 µM; in assay [2] it was 0.012 µM.

As for `N[C@H](Cc1ccc(O)cc1)C(=O)O`, the KA was determined as 0.11 µM in assay [1] and 0.83 µM in assay [2].

Take `NCCc1c[nH]c2ccc(O)cc12`: the values for the KA in assay [1] and in assay [2] were 0.007 µM and 0.021 µM, respectively.

As for `NCCc1ccccn1`, the KA was 0.34 µM in assay [1] and 0.33 µM in assay [2].

In the case of `Nc1ccc(C[C@H](N)C(=O)O)cc1`, the KA in assay [1] was found to be 0.09 µM; in assay [2], 0.97 µM.

With `N[C@@H](Cc1ccc(O)cc1)C(=O)O`, the KA amounted to 0.052 µM in assay [1] and 0.001 µM in assay [2].

On to `N[C@@H](Cc1c[nH]c2ccccc12)C(=O)O`, for which the figures for the KA in assay [1] and in assay [2] were 0.023 µM and 0.007 µM, respectively.

On to `N[C@@H](Cc1ccc(O)c(O)c1)C(=O)O`, for which the figures for the KA in assay [1] and in assay [2] were 0.004 µM and 0.09 µM, respectively.

On to `NCCN1CCOCC1`, for which the KA in assay [1] is 1.15 µM; in assay [2], 0.1 µM.

On to `N[C@@H](Cc1c[nH]cn1)C(=O)O`, for which the KA in assay [1] is 0.071 µM; in assay [2], 0.11 µM.

Regarding `N[C@H](Cc1c[nH]c2ccccc12)C(=O)O`, the KA came to 0.003 µM in assay [1] and 0.002 µM in assay [2].

In the case of `NCCc1c[nH]cn1`, the KA in assay [1] amounted to 0.1 µM; in assay [2], 0.08 µM.

Take `NCc1ccccn1`: the KA in assay [1] worked out at 0.081 µM; in assay [2], 0.1 µM.
